ChEMBL document CHEMBL2062453, “Lead optimization through VLAK protocol: new annelated pyrrolo-pyrimidine derivatives as antitumor agents” (2012)

Key:
Type in all cases: functional
MOLT-4 = assay: Cytotoxicity against human MOLT4 cells after 48 hrs by SRB assay; details: MOLT-4, 48 h
Summary of the method: (§1)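 Five-dose screen, 10-fold or ½-log dilutions, compound stock in DMSO. Cells were in RPMI 1640 with 5% FBS and 2 mM glutamine at 5000–40,000 cells/well, preincubated 24 h, 37 °C, 5% CO₂, with a time-zero plate TCA-fixed. After 48 h drug exposure, cells were TCA-fixed and stained with 0.4% SRB, read at 515 nm. GI50, TGI and LC50 were derived from time-zero, control and test absorbances.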

RPMI-8226 = assay: Cytotoxicity against human RPMI8226 cells after 48 hrs by SRB assay; details: RPMI-8226, 48 h; summary of the method: as §1
HOP-62 = assay: Cytotoxicity against human HOP62 cells after 48 hrs by SRB assay; details: HOP-62, 48 h
Summary of the method: (§2)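 NCI 60-cell five-dose screen. Cells grown in RPMI 1640 with 5% FBS and 2 mM glutamine, plated at 5000–40,000 cells/well, and preincubated 24 h at 37 °C in 5% CO2. Time-zero plates fixed with TCA. Five serial dilutions of DMSO stock added, then 48 h exposure. TCA fixation, 0.4% SRB staining, absorbance read at 515 nm. GI50 from [(Ti−Tz)/(C−Tz)]×100 = 50.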

HOP-92 = assay: Cytotoxicity against human HOP92 cells after 48 hrs by SRB assay; details: HOP-92, 48 h
Summary of the method: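 NCI 60-line five-dose screen. Cells are grown in RPMI 1640 with 5% FBS and 2 mM glutamine, plated at 5000–40,000 cells/well, and preincubated 24 h at 37 °C in 5% CO2. Compound is dissolved in DMSO and given at five concentrations (10-fold or ½-log dilutions) for 48 h. Cells are TCA-fixed (HL-60(TB), suspension: 16% final; HOP92, adherent: 10% final), SRB-stained and read at 515 nm. GI50 comes from [(Ti−Tz)/(C−Tz)]×100 = 50.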

NCI-H226 = assay: Cytotoxicity against human NCI-H226 cells after 48 hrs by SRB assay; details: NCI-H226, 48 h; summary of the method: as §1
NCI-H23 = assay: Cytotoxicity against human NCI-H23 cells after 48 hrs by SRB assay; details: NCI-H23, 48 h; summary of the method: as §1
HT-29 = assay: Cytotoxicity against human HT-29 cells after 48 hrs by SRB assay; details: HT-29, 48 h; summary of the method: as §2
SW-620 = assay: Cytotoxicity against human SW620 cells after 48 hrs by SRB assay; details: SW-620, 48 h
Summary of the method: (§3)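 NCI 60-panel five-dose screen. Cells in RPMI 1640 with 5% FBS and 2 mM glutamine, plated at 5000–40,000 cells/well and preincubated 24 h at 37 °C under 5% CO2. Five 10-fold or half-log dilutions were added from a DMSO stock for 48 h. Cells were TCA-fixed (SR settled cells: 16% final), SRB-stained and read at 515 nm. GI50 was taken where (Ti−Tz)/(C−Tz)×100 = 50.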

SF-295 = assay: Cytotoxicity against human SF295 cells after 48 hrs by SRB assay; details: SF-295, 48 h; summary of the method: as §1
SF-539 = assay: Cytotoxicity against human SF539 cells after 48 hrs by SRB assay; details: SF-539, 48 h; summary of the method: as §1
SNB-75 = assay: Cytotoxicity against human SNB75 cells after 48 hrs by SRB assay; details: SNB-75, 48 h; summary of the method: as §1
U-251 = assay: Cytotoxicity against human U251 cells after 48 hrs by SRB assay; details: U-251, 48 h; summary of the method: as §3
LOX IMVI = assay: Cytotoxicity against human LOXIMVI cells after 48 hrs by SRB assay; summary of the method: as §2
SK-MEL-28 = assay: Cytotoxicity against human SK-MEL-28 cells after 48 hrs by SRB assay; details: SK-MEL-28, 48 h; summary of the method: as §1
UACC-62 = assay: Cytotoxicity against human UACC62 cells after 48 hrs by SRB assay; details: UACC-62, 48 h; summary of the method: as §3
OVCAR-3 = assay: Cytotoxicity against human OVCAR3 cells after 48 hrs by SRB assay; details: OVCAR-3, 48 h; summary of the method: as §1
OVCAR-8 = assay: Cytotoxicity against human OVCAR8 cells after 48 hrs by SRB assay; details: OVCAR-8, 48 h; summary of the method: as §1
786-0 = assay: Cytotoxicity against human 786-0 cells after 48 hrs by SRB assay; details: 786-0, 48 h; summary of the method: as §2
A498 = assay: Cytotoxicity against human A498 cells after 48 hrs by SRB assay; details: A498, 48 h; summary of the method: as §2
ACHN = assay: Cytotoxicity against human ACHN cells after 48 hrs by SRB assay; summary of the method: as §2
RXF 393 = assay: Cytotoxicity against human RXF393 cells after 48 hrs by SRB assay; details: RXF 393, 48 h; summary of the method: as §1
UO-31 = assay: Cytotoxicity against human UO31 cells after 48 hrs by SRB assay; details: UO-31, 48 h; summary of the method: as §3
DU-145 = assay: Cytotoxicity against human DU145 cells after 48 hrs by SRB assay; details: DU-145, 48 h; summary of the method: as §2
MDA-MB-231 = assay: Cytotoxicity against human MDA-MB-231 cells after 48 hrs by SRB assay; details: MDA-MB-231, 48 h; summary of the method: as §2
BT-549 = assay: Cytotoxicity against human BT549 cells after 48 hrs by SRB assay; details: BT-549, 48 h; summary of the method: as §2

For `CSC1=Nc2c(c(C)c(-c3ccccc3)n2CCCN2CCCCC2)C2=NC(=O)CC(C)N12` (stereo not drawn), the GI50 (MOLT-4) was 2 µM, the LC50 (MOLT-4) was 20.4 µM and the TGI (MOLT-4; read-out: pTGI (converted)) was 5.13 µM. It also gave a GI50 (RPMI-8226) of 0.166 µM, an LC50 (RPMI-8226) of 4.27 µM and a TGI (RPMI-8226; read-out: pTGI (converted)) of 1.2 µM. It also gave a GI50 (HOP-62) of 3.16 µM, an LC50 (HOP-62) of over 100 µM and a TGI (HOP-62; read-out: pTGI (converted)) of 26.3 µM. The LC50 (HOP-92) was over 100 µM, the GI50 (NCI-H226) was 3.55 µM and the LC50 (NCI-H226) was over 100 µM. The TGI (NCI-H226; read-out: pTGI (converted)) was over 100 µM, the GI50 (NCI-H23) was 2.95 µM and the LC50 (NCI-H23) was over 100 µM. The TGI (NCI-H23; read-out: pTGI (converted)) was over 100 µM, the GI50 (HT-29) was 1.62 µM and the LC50 (HT-29) was over 100 µM. For the same compound, the TGI (HT-29; read-out: pTGI (converted)) was 7.24 µM, the GI50 (SW-620) was 2.4 µM and the LC50 (SW-620) was 32.4 µM. For the same compound, the TGI (SW-620; read-out: pTGI (converted)) was 10.5 µM, the GI50 (SF-295) was 2.57 µM and the LC50 (SF-295) was 69.2 µM. For the same compound, the TGI (SF-295; read-out: pTGI (converted)) was 10.2 µM, the GI50 (SF-539) was 6.46 µM and the LC50 (SF-539) was over 100 µM. The TGI (SF-539; read-out: pTGI (converted)) was 87.1 µM, the GI50 (SNB-75) was 2.69 µM and the LC50 (SNB-75) was over 100 µM. The TGI (SNB-75; read-out: pTGI (converted)) was 21.9 µM, the GI50 (U-251) was 2.45 µM and the LC50 (U-251) was 33.9 µM. The TGI (U-251; read-out: pTGI (converted)) was 11.2 µM, the GI50 (LOX IMVI) was 3.02 µM and the LC50 (LOX IMVI) was 35.5 µM. It also gave a TGI (LOX IMVI; read-out: pTGI (converted)) of 12.9 µM, a GI50 (SK-MEL-28) of 2.88 µM and an LC50 (SK-MEL-28) of 36.3 µM. The TGI (SK-MEL-28; read-out: pTGI (converted)) was 13.2 µM, the GI50 (UACC-62) was 2.82 µM and the LC50 (UACC-62) was 38 µM. The TGI (UACC-62; read-out: pTGI (converted)) was 14.1 µM, the GI50 (OVCAR-3) was 2.4 µM and the LC50 (OVCAR-3) was 53.7 µM. The TGI (OVCAR-3; read-out: pTGI (converted)) was 8.51 µM, the GI50 (OVCAR-8) was 3.72 µM and the LC50 (OVCAR-8) was over 100 µM. It also gave a TGI (OVCAR-8; read-out: pTGI (converted)) of 30.9 µM, a GI50 (786-0) of 3.55 µM and an LC50 (786-0) of over 100 µM. It also gave a TGI (786-0; read-out: pTGI (converted)) of 47.9 µM, a GI50 (A498) of 3.16 µM and an LC50 (A498) of over 100 µM. The TGI (A498; read-out: pTGI (converted)) was 9.12 µM, the GI50 (ACHN) was 3.02 µM and the CC50 (ACHN; read-out: pLC50 (the source's name) (converted)) was over 100 µM. The TGI (ACHN; read-out: pTGI (converted)) was 22.4 µM, the GI50 (RXF 393) was 1.51 µM and the LC50 (RXF 393) was 25.1 µM. It also gave a TGI (RXF 393; read-out: pTGI (converted)) of 4.68 µM, a GI50 (UO-31) of 5.01 µM and an LC50 (UO-31) of 75.9 µM. It also gave a TGI (UO-31; read-out: pTGI (converted)) of 24 µM, a GI50 (DU-145) of 3.39 µM and an LC50 (DU-145) of over 100 µM. It also gave a TGI (DU-145; read-out: pTGI (converted)) of 27.5 µM, a GI50 (MDA-MB-231) of 1.82 µM and an LC50 (MDA-MB-231) of over 100 µM. The TGI (MDA-MB-231; read-out: pTGI (converted)) was 9.55 µM, the GI50 (BT-549) was 2.63 µM and the LC50 (BT-549) was 85.1 µM. It also gave a TGI (BT-549; read-out: pTGI (converted)) of 9.55 µM.
